From PubChem BioAssay AID2646 (Broad Institute, 2010) come the findings set out here.

Active and inactive are the calls of the source.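 Rule for the calls: active = mean cAMP rise at 10 µM above half of the positive control's rise; inactive = the rest.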

The assay deals with human washed platelets, cAMP competitive ELISA, 5 min. Nature of the assay: platelet cAMP elevation by single compound, confirmation, counter-screen for platelet activation inhibitor project, cell-based, competitive ELISA, PGE1 reference (AID 2646). The note with it: at 10 µM; hits give high values. The gist of the method:
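System: washed human donor platelets. Buffer or medium: lysis in 0.1 M HCl with 0.5% Triton X-100. Incubation: 5 min platelet exposure to compound or control. Measured by: cAMP competitive ELISA. Repeats: duplicate samples per compound.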

On to `CCCC(=O)Nc1cccc(NC(=O)c2ccccc2Br)c1`, for which the cAMP elevation, % of PGE1 is 43.9% (inactive).
